Laboratory results reported in ChEMBL document CHEMBL4145686, “Discovery of a Potent and Selective Steroidal Glucocorticoid Receptor Antagonist (ORIC-101)” (J Med Chem, 2018).
The source made the active and inactive calls. No cut-off for these calls is given here.

Experiments:
OVCAR-5 = assay: Antitumor activity against human OVCAR5 cells xenografted in chronic cortisol treated nude mouse assessed as reduction in tumor volume at 75 mg/kg, po BID dosed via gavage; assay type: functional, organism-based
Summary of the method: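 Cortisol given in drinking water at 100 mg/L before tumor implantation and throughout the study. Mice bearing established OVCAR5 xenografts, n = 10 per group. Gemcitabine 100 mg/kg and carboplatin 60 mg/kg given every 3 days for 4 doses. Antagonist given at 75 mg/kg twice daily by oral gavage for the whole study. Tumor volume tracked, mean ± SEM, with significance assessed on day 21.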

[1] = Clearance in mouse at 0.5 mg/kg, iv; assay type: ADME, organism-based; conditions: in vivo
[2] = target: T1, Glucocorticoid receptor (Homo sapiens) (UniProt P04150); assay: (§1) Antagonist activity at GR in human OVCAR5 assessed as reduction in dexamethasone-induced FKBP5 gene expression incubated for 24 hrs by RT-qPCR method
T1 sequence (whole entry): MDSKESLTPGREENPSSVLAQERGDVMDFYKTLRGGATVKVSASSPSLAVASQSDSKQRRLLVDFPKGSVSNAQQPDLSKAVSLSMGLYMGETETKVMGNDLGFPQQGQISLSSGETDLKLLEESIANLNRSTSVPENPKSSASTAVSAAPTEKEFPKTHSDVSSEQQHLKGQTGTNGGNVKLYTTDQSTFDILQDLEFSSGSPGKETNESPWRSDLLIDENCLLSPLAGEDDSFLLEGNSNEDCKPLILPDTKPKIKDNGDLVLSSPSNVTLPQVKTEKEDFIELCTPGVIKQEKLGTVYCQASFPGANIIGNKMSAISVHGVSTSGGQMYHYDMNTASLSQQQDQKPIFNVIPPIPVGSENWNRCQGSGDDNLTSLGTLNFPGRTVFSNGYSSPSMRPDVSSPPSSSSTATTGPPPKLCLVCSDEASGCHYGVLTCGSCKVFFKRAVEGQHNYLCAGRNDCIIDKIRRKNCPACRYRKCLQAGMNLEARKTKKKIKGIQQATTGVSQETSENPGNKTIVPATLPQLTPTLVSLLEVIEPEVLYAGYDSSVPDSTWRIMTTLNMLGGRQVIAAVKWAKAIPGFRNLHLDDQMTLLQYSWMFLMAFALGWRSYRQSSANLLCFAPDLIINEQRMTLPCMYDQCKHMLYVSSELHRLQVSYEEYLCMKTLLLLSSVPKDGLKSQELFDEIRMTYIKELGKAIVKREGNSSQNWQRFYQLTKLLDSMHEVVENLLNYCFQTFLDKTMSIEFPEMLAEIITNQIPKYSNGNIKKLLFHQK

Glucocorticoid receptor [3] = target: T2, Glucocorticoid receptor (Homo sapiens, UniProt P04150); assay: as §1
T2 sequence (P04150 whole entry): T1 sequence (whole entry)

[4] = Antagonist activity at GR in monkey PBMC assessed as reduction in dexamethasone-induced FKBP5 gene expression incubated for 6 hrs by RT-qPCR method; assay type: cell-based; conditions: Macaca mulatta
[5] = AUC in mini pig at 10 mg/kg, po; assay type: ADME, organism-based, Sus scrofa; conditions: in vivo
Androgen receptor = target: T3, Androgen receptor (Homo sapiens, UniProt P10275); assay: Agonist activity at AR in human LNAR cells assessed as increase in TMPRSS2 gene expression at 100 nM incubated for 24 hrs by RT-qPCR method; assay type: cell-based; conditions: 0.1 µM
T3 sequence (P10275 whole entry): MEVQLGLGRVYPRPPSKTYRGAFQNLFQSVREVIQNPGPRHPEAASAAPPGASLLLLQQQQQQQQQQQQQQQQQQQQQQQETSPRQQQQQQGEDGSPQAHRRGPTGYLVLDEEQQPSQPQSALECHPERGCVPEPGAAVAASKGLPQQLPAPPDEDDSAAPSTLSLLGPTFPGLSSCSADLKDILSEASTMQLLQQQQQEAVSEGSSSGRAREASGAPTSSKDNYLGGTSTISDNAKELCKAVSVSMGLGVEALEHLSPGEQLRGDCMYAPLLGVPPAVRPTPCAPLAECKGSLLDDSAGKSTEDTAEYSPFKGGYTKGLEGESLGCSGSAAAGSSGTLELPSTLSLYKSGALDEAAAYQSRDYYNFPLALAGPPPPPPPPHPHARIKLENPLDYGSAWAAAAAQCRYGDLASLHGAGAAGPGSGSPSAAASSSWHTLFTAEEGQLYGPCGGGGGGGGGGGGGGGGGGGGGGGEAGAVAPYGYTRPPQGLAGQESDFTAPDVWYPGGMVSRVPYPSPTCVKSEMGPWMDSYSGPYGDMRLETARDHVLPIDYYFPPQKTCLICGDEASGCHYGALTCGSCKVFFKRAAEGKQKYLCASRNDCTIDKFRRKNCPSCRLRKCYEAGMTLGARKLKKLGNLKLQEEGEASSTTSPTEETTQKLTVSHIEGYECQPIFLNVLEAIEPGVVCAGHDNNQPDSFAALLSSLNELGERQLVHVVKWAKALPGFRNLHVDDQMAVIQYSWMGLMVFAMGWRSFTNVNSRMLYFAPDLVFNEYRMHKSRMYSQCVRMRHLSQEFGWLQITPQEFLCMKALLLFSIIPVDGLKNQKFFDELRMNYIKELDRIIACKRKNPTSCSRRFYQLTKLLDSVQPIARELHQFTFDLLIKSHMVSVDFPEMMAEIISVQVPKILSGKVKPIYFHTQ

[6] = Clearance in rat at 0.5 mg/kg, iv; assay type: ADME, organism-based; conditions: in vivo
[7] = Volume of distribution at steady state in rat at 0.5 mg/kg, iv; assay type: ADME, organism-based; conditions: in vivo, read-out: Vdss
[8] = Unbound fraction in human plasma; assay type: ADME, cell-free
Glucocorticoid receptor [9] = target: T2, Glucocorticoid receptor; assay: Antagonist activity at GR in human PBMC assessed as reduction in dexamethasone-induced GILZ gene expression incubated for 6 hrs by RT-qPCR method; assay type: cell-based
[10] = Half life in mini pig at 0.5 mg/kg, iv; assay type: ADME, organism-based, Sus scrofa; conditions: in vivo
[11] = Unbound fraction in human plasma relative to mifepristone; assay type: ADME, cell-free

CC(C)N(C)c1ccc([C@H]2C[C@@]3(C)[C@@H](CC[C@@]3(O)C#CC(C)(C)C)[C@@H]3CCC4=CC(=O)CC[C@@H]4[C@H]32)cc1
TGI (OVCAR-5): inactive
clearance [1]: 27.2 mL/min/kg
inhibition [2]: Dose-dependent effect
IC50 (Glucocorticoid receptor [3]): 17.2 nM
IC50 [4]: 11.1 nM
AUC [5]: 1720 ng·h/mL
Activity (Androgen receptor): Not Active
clearance [6]: 31.7 mL/min/kg
Vd [7]: 4.6 L/kg
fraction unbound [8]: 0.14
IC50 (Glucocorticoid receptor [9]): 24.9 nM
half-life [10]: 12.2 h
Ratio [11]: 10
